Experimental data taken from ChEMBL document CHEMBL3045123, “Isolation and identification of antifungal fatty acids from the basidiomycete Gomphus floccosus” (J Agric Food Chem, 2008).
Active and inactive are the calls of the source. The rule behind the calls is not given here.

Experiments:
Colletotrichum fragariae [1] = assay: Antifungal activity against Colletotrichum fragariae assessed as inhibition of fungal growth at 80 ug measured after 4 to 5 days by direct bioautography; type: functional; conditions: read-out: DIZ
Procedure, shortened: (§1)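 For TLC direct bioautography, developed plates were sprayed with a conidial suspension of the test fungus. Plates were incubated in a moisture chamber at 26 °C with a 12 h photoperiod. Zones of growth inhibition were measured as diameters 4-5 days after treatment and reported as mean zone dimensions (mm) ± SD.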

Colletotrichum acutatum [2] = assay: Antifungal activity against Colletotrichum acutatum assessed as inhibition of fungal growth at 20 ug measured after 4 to 5 days by direct bioautography; type: functional; conditions: read-out: DIZ; procedure, shortened: as §1
Colletotrichum acutatum [3] = assay: Antifungal activity against Colletotrichum acutatum assessed as inhibition of fungal growth at 80 ug measured after 4 to 5 days by direct bioautography; type: functional; conditions: read-out: DIZ; procedure, shortened: as §1
[4] = test system: Colletotrichum gloeosporioides; assay: Antifungal activity against Colletotrichum gloeosporioides assessed as inhibition of fungal growth at 20 ug measured after 4 to 5 days by direct bioautography; type: functional; conditions: read-out: DIZ; procedure, shortened: as §1
Colletotrichum acutatum [5] = assay: Antifungal activity against Colletotrichum acutatum assessed as inhibition of fungal growth measured after 72 hr by 96-well microdilution assay; type: functional, organism-based
Procedure, shortened: (§2)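 Conidia were harvested from 7-10 day PDA cultures grown at 24 °C with a 12 h photoperiod, filtered through Miracloth, and set to 1.0 × 10^6 conidia/mL by A625. Six-point microdilution broth format used final concentrations of 1, 3.3, 10, 33, 100 and 333 µM, with captan as standard. Growth was read at A620 at 0-72 h (Phomopsis also 120 and 144 h). Two experiments were pooled; IC50 was taken as 50% growth reduction.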

Botrytis cinerea [6] = assay: Antifungal activity against Botryotinia fuckeliana assessed as inhibition of fungal growth measured after 72 hr by 96-well microdilution assay; type: functional, organism-based; procedure, shortened: as §2
Fusarium oxysporum [7] = assay: Antifungal activity against Fusarium oxysporum assessed as inhibition of fungal growth measured after 72 hr by 96-well microdilution assay; type: functional, organism-based; procedure, shortened: as §2
[8] = test system: Colletotrichum gloeosporioides; assay: Antifungal activity against Colletotrichum gloeosporioides assessed as inhibition of fungal growth measured after 72 hr by 96-well microdilution assay; type: functional, organism-based; procedure, shortened: as §2
Colletotrichum fragariae [9] = assay: Antifungal activity against Colletotrichum fragariae assessed as inhibition of fungal growth measured after 72 hr by 96-well microdilution assay; type: functional, organism-based; procedure, shortened: as §2
Phomopsis obscurans [10] = assay: Antifungal activity against Phomopsis obscurans assessed as inhibition of fungal growth measured after 120 hr by 96-well microdilution assay; type: functional, organism-based; conditions: Paraphomopsis obscurans; procedure, shortened: as §2
Fusarium oxysporum [11] = assay: Antifungal activity against Fusarium oxysporum assessed as inhibition of fungal growth measured after 48 hr by 96-well microdilution assay; type: functional, organism-based; procedure, shortened: as §2
Colletotrichum acutatum [12] = assay: Antifungal activity against Colletotrichum acutatum assessed as inhibition of fungal growth measured after 48 hr by 96-well microdilution assay; type: functional, organism-based; procedure, shortened: as §2
Botrytis cinerea [13] = assay: Antifungal activity against Botryotinia fuckeliana assessed as inhibition of fungal growth measured after 48 hr by 96-well microdilution assay; type: functional, organism-based; procedure, shortened: as §2
Colletotrichum fragariae [14] = assay: Antifungal activity against Colletotrichum fragariae assessed as inhibition of fungal growth measured after 48 hr by 96-well microdilution assay; type: functional, organism-based; procedure, shortened: as §2
[15] = test system: Colletotrichum gloeosporioides; assay: Antifungal activity against Colletotrichum gloeosporioides assessed as inhibition of fungal growth measured after 48 hr by 96-well microdilution assay; type: functional, organism-based; procedure, shortened: as §2
[16] = test system: Colletotrichum gloeosporioides; assay: Antifungal activity against Colletotrichum gloeosporioides assessed as inhibition of fungal growth at 80 ug measured after 4 to 5 days by direct bioautography; type: functional; conditions: read-out: DIZ; procedure, shortened: as §1
Colletotrichum fragariae [17] = assay: Antifungal activity against Colletotrichum fragariae assessed as inhibition of fungal growth at 20 ug measured after 4 to 5 days by direct bioautography; type: functional; conditions: read-out: DIZ; procedure, shortened: as §1
Phomopsis viticola [18] = assay: Antifungal activity against Phomopsis viticola assessed as inhibition of fungal growth measured after 144 hr by 96-well microdilution assay
Phomopsis viticola [19] = assay: Antifungal activity against Phomopsis viticola assessed as inhibition of fungal growth measured after 120 hr by 96-well microdilution assay
Colletotrichum fragariae [20] = assay: Growth stimulation of Colletotrichum fragariae up to 100 uM after 24 to 72 hr by 96-well microdilution assay; type: functional, organism-based; procedure, shortened: as §2
Phomopsis obscurans [21] = assay: Antifungal activity against Phomopsis obscurans assessed as inhibition of fungal growth measured after 144 hr by 96-well microdilution assay; type: functional, organism-based; conditions: Paraphomopsis obscurans; procedure, shortened: as §2
Colletotrichum acutatum [22] = assay: Antifungal activity against Colletotrichum acutatum assessed as inhibition of fungal growth at 90 uM measured after 72 hr by 96-well microdilution assay; type: functional; conditions: read-out: GI
Procedure, shortened: (§3)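 Initial three-point microdilution broth screen at final concentrations of 45, 90 and 135 µM, each in duplicate, against a conidial suspension adjusted photometrically to 1.0 × 10^6 conidia/mL. Growth was read as A620 at 0, 24, 48 and 72 h. Percent inhibition/stimulation means were pooled from two experiments replicated in time.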

Colletotrichum acutatum [23] = assay: Antifungal activity against Colletotrichum acutatum assessed as inhibition of fungal growth at 90 uM measured after 48 hr by 96-well microdilution assay; type: functional; conditions: read-out: GI; procedure, shortened: as §3
Fusarium oxysporum [24] = assay: Growth stimulation of Fusarium oxysporum at 333 uM after 24 to 72 hr by 96-well microdilution assay; type: functional, organism-based; procedure, shortened: as §2
[25] = test system: Colletotrichum gloeosporioides; assay: Growth stimulation of Colletotrichum gloeosporioides at 333 uM after 24 to 72 hr by 96-well microdilution assay; type: functional, organism-based; procedure, shortened: as §2
Colletotrichum fragariae [26] = assay: Growth stimulation of Colletotrichum fragariae at 333 uM after 24 to 72 hr by 96-well microdilution assay; type: functional, organism-based; procedure, shortened: as §2
[27] = test system: Colletotrichum gloeosporioides; assay: Growth stimulation of Colletotrichum gloeosporioides up to 100 uM after 24 to 72 hr by 96-well microdilution assay; type: functional, organism-based; procedure, shortened: as §2

Compound	zone of inhibition at 80 µg/disc (Colletotrichum fragariae [1])	zone of inhibition at 20 µg/disc (Colletotrichum acutatum [2])	zone of inhibition at 80 µg/disc (Colletotrichum acutatum [3])	zone of inhibition at 20 µg/disc [4]	IC50 (Colletotrichum acutatum [5])	IC50 (Botrytis cinerea [6])	IC50 (Fusarium oxysporum [7])	IC50 [8]	IC50 (Colletotrichum fragariae [9])	IC50 (Phomopsis obscurans [10])	IC50 (Fusarium oxysporum [11])	IC50 (Colletotrichum acutatum [12])	IC50 (Botrytis cinerea [13])	IC50 (Colletotrichum fragariae [14])	IC50 [15]	zone of inhibition at 80 µg/disc [16]	zone of inhibition at 20 µg/disc (Colletotrichum fragariae [17])	IC50 (Phomopsis viticola [18])	IC50 (Phomopsis viticola [19])	also measured
CCCCC/C=C/C=C/C(=O)CCCCCCCC(=O)O	6 mm	8 mm	17 mm	6 mm	> 333 µM	> 333 µM	> 333 µM	> 333 µM	> 333 µM	23 µM	> 333 µM	> 333 µM	90 µM	91 µM	> 333 µM	7 mm	4 mm	65 µM	110 µM	
CCCCCC(=O)/C=C\C=C\CCCCCCCC(=O)O	8 mm	4 mm	19 mm	6 mm	> 333 µM	> 333 µM	> 333 µM	> 333 µM	270 µM	4.5 µM	> 333 µM	> 333 µM	120 µM	160 µM	> 333 µM	7 mm	6 mm	38 µM	115 µM	
CCCCC/C=C\C=C\[C@@H](O)CCCCCCCC(=O)O	10 mm	5 mm	19 mm	3 mm	> 333 µM	> 333 µM	> 333 µM	> 333 µM	> 333 µM	10 µM	> 333 µM	> 333 µM	> 333 µM	> 333 µM	> 333 µM	7 mm	6 mm	100 µM	> 333 µM	Activity (Colletotrichum fragariae [20]): Active; growth inhibition (GI) (Phomopsis obscurans [21]): Dose-dependent effect; inhibition of growth at 90 µM (Colletotrichum acutatum [22]): 37%; inhibition of growth at 90 µM (Colletotrichum acutatum [23]): 79%; Activity (Fusarium oxysporum [24]): Active; Activity [25]: inactive; Activity (Colletotrichum fragariae [26]): inactive; Activity [27]: Active; growth inhibition (GI) (Phomopsis viticola [18]): Dose-dependent effect
O=C1C2CC=CCC2C(=O)N1SC(Cl)(Cl)Cl (centres undefined) [CAPTAN]					5.2 µM	2.8 µM	16 µM	4.7 µM	3 µM	1.1 µM	2.8 µM	2.5 µM	1.4 µM	1.6 µM	2.1 µM			< 1 µM	< 1 µM	
